SUMO1 PPI mod: modulators of SUMO1 protein-protein interactions, primary screen, biochemical, uHTS; Small ubiquitin-related modifier 1 (Homo sapiens), P63165; SUMO1 binding to a labelled peptide, TR-FRET, 1 h; inhibition, % at 20 µM; 360,000 compounds, 0.33% hits; in the data active means inhibition above about 37%
Target sequence (P63165 whole entry, looked up): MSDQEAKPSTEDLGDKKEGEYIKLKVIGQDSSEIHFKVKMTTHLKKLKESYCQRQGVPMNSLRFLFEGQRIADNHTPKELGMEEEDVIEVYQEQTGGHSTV
STEP inh: STEP phosphatase inhibitors, primary screen, biochemical, fluorescence intensity, uHTS | recombinant STEP, OMFP fluorogenic substrate | 360,000 compounds, 0.25% hits | Tyrosine-protein phosphatase non-receptor type 5 (Homo sapiens), P54829 | inhibition, % at 20 µM;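 active means inhibition at 20 µM, scaled per plate between control wells, above about 37%, limit read from the data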
Target sequence (P54829 whole entry, looked up): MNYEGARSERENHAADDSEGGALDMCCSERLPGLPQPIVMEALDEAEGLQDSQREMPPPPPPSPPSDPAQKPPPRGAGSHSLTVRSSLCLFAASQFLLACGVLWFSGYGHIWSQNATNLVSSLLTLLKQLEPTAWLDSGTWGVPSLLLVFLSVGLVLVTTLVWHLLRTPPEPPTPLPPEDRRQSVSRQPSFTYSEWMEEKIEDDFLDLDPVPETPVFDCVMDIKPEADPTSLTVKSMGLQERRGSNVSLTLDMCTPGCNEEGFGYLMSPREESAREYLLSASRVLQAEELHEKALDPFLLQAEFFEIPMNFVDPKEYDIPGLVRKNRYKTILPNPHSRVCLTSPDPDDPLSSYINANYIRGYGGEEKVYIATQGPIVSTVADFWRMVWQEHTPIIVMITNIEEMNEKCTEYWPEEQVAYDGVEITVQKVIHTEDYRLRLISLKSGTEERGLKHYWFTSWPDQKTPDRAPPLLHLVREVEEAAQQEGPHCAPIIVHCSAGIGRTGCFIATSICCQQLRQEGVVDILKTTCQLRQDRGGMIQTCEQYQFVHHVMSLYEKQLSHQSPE
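material = STEP tyrosine phosphatase | reagent = fluorogenic phosphatase substrate OMFP at 25 µM final | doses = single compound dose of 20 µM, 1% DMSO final | schedule = 20 min reaction, room temperature, in the dark | measured by = fluorescence, 480/540 nm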
DNMT1 block: human DNMT1 methyltransferase inhibitors, primary screen, biochemical, molecular beacon, fluorescence, HinP1I cleavage, uHTS; DNA (cytosine-5)-methyltransferase 1 (Homo sapiens), P26358; inhibition (reported as % activation of signal), % at 10 µM; 360,000 compounds, 0.83% hits; AID 588458, 2011; in the data active means inhibition above about 50%
LMPTP inh: LMPTP phosphatase inhibitors, primary screen, biochemical, fluorescence intensity, uHTS | inhibition, % at 20 µM | 360,000 compounds, 0.22% hits | recombinant LMPTP-A, OMFP fluorogenic substrate | AID 651560, 2012;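 active means compounds that cut the enzyme signal by at least half of the control window in the single-dose screen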
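Test system: LMPTP-A, protein tyrosine phosphatase of low molecular weight; Input: 0.625 nM enzyme; Incubation: 50 min dark incubation at room temperature; Signal: endpoint fluorescence intensity from OMFP dephosphorylation; Read-out basis: % inhibition versus control wells.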
Scp-1 inhibitor: Scp-1 phosphatase inhibitors, primary screen, biochemical, colorimetric, uHTS | Carboxy-terminal domain RNA polymerase II polypeptide A small phosphatase 1 (Homo … | Recombinant Scp1, phosphopeptide, malachite green phosphate absorbance | inhibition, % at 20 µM | 340,000 compounds, 0.88% hits | AID 493091, 2011;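 active means inhibition above about 50% at 20 µM, limit read from the data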
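Test system: SCP-1 phosphatase catalytic domain, residues 76-261; measured by: colorimetric phosphate reagent with accelerator and stabiliser, absorbance at 630 nm; timing: enzyme reaction 45 min at room temperature, colour 5 min, stabilisation 30 min; also added: Phosphorylated 17-residue peptide substrate; compound dosing: one concentration, 20 µM, with 1.0% DMSO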
Beacon interf DR: spectral interference with molecular beacon fluorescence, dose response, artefact control for DNMT1 inhibitor project, biochemical, fluorescent molecular beacon | shares compounds with DNMT1 block | spectral interference counter-screen | IC50, µM | 200 tested, under 10 active; call rule not given here
DNMT1 inh conf: DNMT1 methyltransferase inhibitor retest, confirmation, biochemical, molecular beacon, fluorescence, single concentration | shares compounds with DNMT1 block | DNMT1 molecular beacon HinP1I cleavage | inhibition, % at 10 µM | 2,300 compounds, 8% hits | AID 602385, 2012;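 active means average inhibition of at least 30% in the single-concentration confirmation test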
Beacon interf: counter-screen for DNMT1 inhibitors: spectral interference; DNMT1 molecular beacon spectral interference counterscreen, fluorescence 485/520; 2,300 compounds, 1% hits; shares compounds with DNMT1 block; activation (fluorescence interference), % at 10 µM;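 active means activation of at least 30% at 10 µM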;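 further: DNMT1 catalytic domain with a HinP1I cleavage step and a FAM/dabcyl DNA beacon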
Hits are given with their value; - = inactive; . = not tested or not shown; ! = a repeat was not active. This is a sample that favours compounds with a hit; in the whole collection about 1.7% have one here.

SMILES	SUMO1 PPI mod	STEP inh	DNMT1 block	LMPTP inh	Scp-1 inhibitor	DNMT1 inh conf	Beacon interf	others
COc1cc2c(cc1NC(=O)CSc1nnnn1-c1ccccc1)oc1ccccc12	-	-	52	-	-	-	-
COC(=O)C1CCN(C(=O)c2cc(-c3ccco3)nc3ccccc23)CC1	-	-	86	-	70	50	-	Beacon interf DR=-
Cc1nn(-c2ccccc2)c(Cl)c1/C=N/Nc1ccc(S(=O)(=O)Nc2ccccc2C(=O)O)cc1[N+](=O)[O-]	-	-	100.5	-	-	81.8	-	Beacon interf DR=-
CN(C)C(=O)CSc1nc2cc(S(=O)(=O)N3CCOCC3)ccc2o1	-	-	-	-	-	.	.
CCN1CCCC1CNC(=O)c1[nH]c2ccc(OC)cc2c1C (centres undefined)	-	-	-	-	-	.	.
CCOc1cccc(=O)c2c(C)n(Cc3ccco3)c(C)c12	-	-	81	-	-	-	-
COCC1=C(C(=O)OC(C)OC(=O)OC(C)C)N2C(=O)[C@@H](NC(=O)/C(=N\OC)c3csc(N)n3)[C@H]2SC1 (some centres undefined)	-	-	-	-	-	.	.
O=C(CCN1C(=O)c2ccccc2S1(=O)=O)Nc1ccc(F)c(F)c1F	-	-	-	-	-	.	.
Nc1ccc(S(=O)(=O)Nc2nccs2)cc1N=Nc1ccccc1[N+](=O)[O-]	-	-	77	-	-	80	-	Beacon interf DR=-
Cc1ccc(OCC(=O)c2cc(C)n(Cc3cccs3)c2C)c([N+](=O)[O-])n1	-	-	-	-	-	.	.
CCOC(=O)C1CCCN(C(=O)c2cc3c(=O)n4ccccc4nc3s2)C1 (centres undefined)	-	-	87	-	-	-	-
Cc1cccc(N=C2NC(=O)/C(=C/C=C/c3ccco3)S2)c1	-	-	85.1	-	-	-	-
c1cc(N2CCOCC2)ccc1-c1ccc2nncn2c1	-	-	-	-	.	.	.
Cc1ccc(C(=O)NCCCNCCCN(C)C)cn1	-	-	52.8	-	-	-	-
N#Cc1c(N)nc2c(c1N)CC(CCl)O2 (centres undefined)	-	-	93	-	-	-	-
COc1cc(S(=O)(=O)NCCOC23CC4CC(CC(C4)C2)C3)c(OC)cc1Cl	-	-	107	-	-	-	-
COc1ccc(CCNC(=O)c2ccc(OCc3c(C)noc3C)cc2)cc1OC	-	-	54.2	-	-	-	-
COC(=O)C1CCN(C(=O)CSc2nc3nc(C)cc(C)n3n2)CC1	-	-	63.3	-	-	-	-
O=C(NNc1cc(N2CCCC2)nc(N2CCCC2)n1)c1ccc([N+](=O)[O-])cc1	37	-	56	-	-	-	-
O=C1NC(=O)/C(=C\c2ccc(Sc3ccc(Cl)cc3)o2)N1	-	-	-	-	-	.	.
CCN(CC)c1ccc(C(NC(C)=O)NC(C)=O)cc1	-	-	-	-	-	.	.
Cc1ccc(C(=O)OC(C(=O)O)C(OC(=O)c2ccc(C)cc2)C(=O)O)cc1 (centres undefined)	-	-	-	-	-	.	.
Cc1ccc(S(=O)(=O)Nc2cccc3c2O[C@H](CN(C)Cc2ccc(-c4ccccc4)cc2)[C@@H](C)CN([C@H](C)CO)C3=O)cc1	-	-	-	-	-	.	.
O=c1oc(/C=C/c2ccco2)nc2sc3c(c12)CCC3	-	-	108	-	-	-	-
CCC(C)(C)n1nnnc1C(c1ccc2ncccc2c1)N1CCN(Cc2ccc3c(c2)OCO3)CC1 (centres undefined)	-	-	-	-	-	.	.
SMILES	SUMO1 PPI mod	STEP inh	DNMT1 block	LMPTP inh	Scp-1 inhibitor	DNMT1 inh conf	Beacon interf	others
CN(c1ccccc1)c1ccc(/C=C(/CCC(=O)O)c2nc3ccccc3s2)cc1[N+](=O)[O-]	39.0	-	84.7	-	-	-	-	Beacon interf DR=-
C=CCn1c(CSc2ccccc2[N+](=O)[O-])n[nH]c1=S	-	-	70.0	-	-	-	-
Cc1cc(C(=O)Nc2cc(S(C)(=O)=O)ccc2Cl)c(C)o1	-	-	-	-	-	.	.
CC(=O)Nc1cccc(NC(=O)CS(=O)(=O)c2cn(CC(=O)N(C(C)C)C(C)C)c3ccccc23)c1	-	-	-	-	-	.	.
C=CCOC(=O)c1cc(-c2ccc(/C=C3\C(=O)NC(=O)C(C#N)=C3C)o2)ccc1Cl	43	-	105	-	87	97	-	Beacon interf DR=-
COc1ccc2c3c(cccc13)OC2=O	-	-	-	-	-	.	.
O=C(O)CSc1nc2sc3c(c2c(=O)n1-c1ccccc1)CCC3	-	-	-	-	-	.	.
CCN(c1ccccc1)S(=O)(=O)c1csc(C(N)=O)c1	-	-	-	-	-	.	.
COc1ccc(CC(=O)Nc2ccc(-c3noc(-c4cccc(OC)c4)n3)cc2)cc1	-	-	61	-	-	-	-
O=C(Nc1ccc(S(=O)(=O)N2CCOCC2)cc1)c1ccc([N+](=O)[O-])cc1Cl	-	-	-	-	-	.	.
O=C(Nc1ccc(N2CCCC2)cc1)c1cc(Br)ccc1Cl	-	-	50	-	-	-	-
Nc1c(N(CCC2=CCCCC2)C(=O)COc2ccc([N+](=O)[O-])cc2)c(=O)[nH]c(=O)n1Cc1ccccc1	-	-	58.2	-	-	-	-
S=C(Nc1ccc(Cl)cc1)Nc1ccc2c(c1)OCCO2	-	-	72.1	-	-	-	-
O=C(N/N=C/c1cccnc1)c1ccccc1Cl	-	-	-	-	-	.	.
Cc1ccc(C(CCN(Cc2ccccc2)C(=O)c2ccco2)c2ccco2)cc1 (centres undefined)	-	-	56	-	-	-	-
O=C(Nc1ccnn1C1CCN(Cc2ccn[nH]2)CC1)c1ccccc1	-	-	-	-	-	.	.
CN(C)C1(CN=Cc2cc(Cl)cc([N+](=O)[O-])c2O)CCCCC1	-	-	-	-	-	.	.
CC1(OC(=O)C2CCCC2)C(=O)C=C2C=C(c3ccsc3)N(Cc3ccco3)C=C2C1=O (centres undefined)	-	-	62.1	-	-	-	-
Cn1nc(-c2ccccc2)c(CN2CCN(c3ncccn3)CC2)c1Cl	-	-	-	-	-	.	.
O=C(CSc1nc2c(sc3ccccc32)c(=O)n1CCCN1CCCC1)NCc1ccco1	-	-	-	-	-	.	.

Source: PubChem BioAssay
